Measured values: ChEMBL document CHEMBL1122805, “Structure-activity relationships of sparsomycin and its analogues. Octylsparsomycin: the first analogue more active than sparsomycin” (1984)
≈ marks a conversion by molar mass, not a printed value. Calls of active or inactive are those of the source. The rule behind the calls is not given here.

Each compound was assayed on L1210 (assay: In vitro cytostatic activity and inhibition of leukemia L1210 cells. The dose causing 50% of inhibition of colony formation (ID50) relative to untreated control cells; NA-Not Active). Conditions: Mus musculus.
Assay type: functional, cell-based
How it was run: (§1)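 Mouse leukemia L1210 cells taken from suspension culture; 100 cells plated per dish in soft agar medium (Dulbecco's with 20% horse serum, 2-mercaptoethanol, L-asparagine, DEAE-dextran, 0.3% agar) containing compound at several concentrations. Continuous exposure 8 days, 37 °C, 10% CO2, humidified. Colonies counted; ID50 from dose-effect curves versus untreated controls. Highest dose tested 100 μg/mL.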

Row | SMILES | ID50
1 | CSCSC[C@@H](CO)NC(=O)/C=C/c1c(C)nc(O)nc1O | inactive
2 | CSC[S@@+]([O-])C[C@@H](CO)NC(=O)/C=C/c1c(C)[nH]c(=O)[nH]c1=O | inactive
3 | Cc1nc(O)nc(O)c1/C=C/C(=O)N[C@H](CO)CSC[S+](C)[O-] (some centres undefined) | inactive
4 | CSC[S@+]([O-])C[C@@H](CO)NC(=O)/C=C/c1c(C)nc(O)nc1O | inactive

Each compound was assayed on L1210 (assay: In vitro cytostatic activity and inhibition of leukemia L1210 cells. The dose causing 50% of inhibition of colony formation (ID50) relative to untreated control cells). Conditions: Mus musculus, read-out: ID50 (the source's name).
Assay type: functional
How it was run: as §1

Row | SMILES | IC50
5 | CSCSC[C@H](CO)NC(=O)/C=C/c1c(C)nc(O)nc1O | 4.4 µg/mL (≈ 12.7 µM)
6 | CCCCCCCCSC[S+]([O-])C[C@H](CO)NC(=O)/C=C/c1c(C)nc(O)nc1O (some centres undefined) | 0.05 µg/mL (≈ 0.109 µM)
7 | CSC[S@+]([O-])C[C@H](CO)NC(=O)/C=C/c1c(C)[nH]c(=O)[nH]c1=O | 0.15 µg/mL (≈ 0.415 µM)
8 | CSC[S@@+]([O-])C[C@H](CO)NC(=O)/C=C/c1c(C)[nH]c(=O)[nH]c1=O | 2.1 µg/mL (≈ 5.81 µM)
9 | Cc1nc(O)nc(O)c1/C=C/C(=O)N[C@@H](CO)CSC[S+](C)[O-] (some centres undefined) | 66 µg/mL (≈ 183 µM)
